This is an account of results in ChEMBL document CHEMBL3351634, “Novel sulfonamides bearing pyrrole and pyrrolopyrimidine moieties as carbonic anhydrase inhibitors: Synthesis, cytotoxic activity and molecular modeling” (Eur J Med Chem, 2014).

The subject of experiment [1] is MCF7. In words: Cytotoxicity against human MCF7 cells assessed as cell survival at 50 uM after 48 hrs by sulforhodamine-B assay. Type of experiment: functional. The settings on record: MCF7, 48 h, read-out: Survival. The gist of the method:
(§1)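 Cells plated at 10⁴ per well and left 24 h to attach, then exposed for 48 h at 37 °C under 5% CO₂, with triplicate wells per concentration. Cells were fixed, washed and stained 30 min with 0.4% (wt/vol) SRB in 1% acetic acid. Unbound dye was removed with four 1% acetic acid washes and bound stain recovered in Tris-EDTA. Colour was read on an ELISA reader and expressed as surviving fraction.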
On the technique in general: In SRB staining, fixed cells bind dye roughly in proportion to their protein.

The subject of experiment [2] is MCF7. Briefly: Cytotoxicity against human MCF7 cells assessed as cell survival at 25 uM after 48 hrs by sulforhodamine-B assay. Type of experiment: functional. The settings on record: MCF7, 48 h, read-out: Survival. The gist of the method: as §1
Experiment [3] relates to MCF7. In words: Cytotoxicity against human MCF7 cells assessed as cell survival at 10 uM after 48 hrs by sulforhodamine-B assay. The settings on record: MCF7, 48 h, read-out: Survival. In kind it is functional. The method, boiled down:
as §1

Experiment [4] relates to MCF7. In words: Cytotoxicity against human MCF7 cells assessed as cell survival at 100 uM after 48 hrs by sulforhodamine-B assay. In kind it is functional. The settings on record: MCF7, 48 h, read-out: Survival. The gist of the method: as §1
Experiment [5] concerns the target Carbonic anhydrase 9 (Homo sapiens, UniProt Q16790). In words: Inhibition of human recombinant carbonic anhydrase 9 preincubated for 15 mins by stopped-flow CO2 hydrase assay.
The test system of experiment [6] is MCF7. Briefly: Cytotoxicity against human MCF7 cells after 48 hrs by sulforhodamine-B assay. The settings on record: MCF7, 48 h.
Experiment [7] concerns the target Carbonic anhydrase 1 (Homo sapiens, UniProt P00915). In words: Inhibition of human recombinant carbonic anhydrase 1 preincubated for 15 mins by stopped-flow CO2 hydrase assay.
Experiment [8] has as its target Carbonic anhydrase 2 (Homo sapiens, UniProt P00918). In words: Inhibition of human recombinant carbonic anhydrase 2 preincubated for 15 mins by stopped-flow CO2 hydrase assay.

Sequence of Carbonic anhydrase 1 (P00915 whole entry): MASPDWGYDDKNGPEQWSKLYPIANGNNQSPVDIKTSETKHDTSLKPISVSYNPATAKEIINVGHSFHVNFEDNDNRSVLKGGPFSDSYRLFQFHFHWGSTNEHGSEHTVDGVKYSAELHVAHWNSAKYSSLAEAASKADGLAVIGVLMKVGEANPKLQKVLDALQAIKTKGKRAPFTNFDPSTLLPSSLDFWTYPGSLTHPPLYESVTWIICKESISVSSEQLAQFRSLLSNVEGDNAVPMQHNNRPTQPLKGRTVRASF

As to `N#Cc1c(-c2ccc(Br)cc2)cn(-c2ccc(S(N)(=O)=O)cc2)c1NS(=O)(=O)c1ccccc1`, the viability at 50 µM in experiment [1] came to 20.2%. In addition, in experiment [2], the viability at 25 µM was 29%. The viability at 10 µM in experiment [3] came to 27.2%. Besides, in experiment [4], the viability at 100 µM turned out to be 23.2%. Moreover, the Ki in experiment [5] was determined as 0.849 µM. Moreover, the IC50 in experiment [6] came out at 7.01 µM.

As for `Cc1ccc(-n2c(=S)[nH]c3c(c(-c4ccc(Br)cc4)cn3-c3ccc(S(N)(=O)=O)cc3)c2=N)cc1`, in experiment [1], the viability at 50 µM is 22.9%. The viability at 25 µM in experiment [2] worked out at 24.2%. In experiment [3], the viability at 10 µM turned out to be 25%. Besides, the viability at 100 µM in experiment [4] was 24.5%. Half-maximal inhibition in experiment [6] (IC50) was put at 6.46 µM.

As to `Cc1nc(S)c2c(-c3ccc(Br)cc3)cn(-c3ccc(S(N)(=O)=O)cc3)c2n1`, in experiment [1], the viability at 50 µM worked out at 19.8%. Besides, the viability at 25 µM in experiment [2] stood at 21.8%. In addition, the viability at 10 µM in experiment [3] was 23.6%. Moreover, in experiment [4], the viability at 100 µM was determined as 23.1%. For the same molecule, the Ki in experiment [5] worked out at 0.0054 µM. In experiment [6], 6.74 µM corresponded to half-maximal inhibition (IC50).

For the molecule `NS(=O)(=O)c1ccc(-n2cc(-c3ccc(Br)cc3)c3c(=O)n(C(=O)c4ccc(Cl)cc4)c(-c4ccc(Cl)cc4)nc32)cc1`, the viability at 50 µM in experiment [1] worked out at 20.1%. In addition, the Ki in experiment [7] was more than 10 µM; in experiment [5] it was 0.488 µM; in experiment [8], more than 10 µM. Besides, in experiment [2], the viability at 25 µM came out at 29.3%. The viability at 10 µM in experiment [3] is 54.9%. Besides, in experiment [4], the viability at 100 µM was determined as 29.5%. In experiment [6], this molecule showed an IC50 of 13.1 µM.

With `COc1ccc(NC(=S)Nc2c(C#N)c(-c3ccc(Br)cc3)cn2-c2ccc(S(N)(=O)=O)cc2)cc1`, the viability at 50 µM in experiment [1] is 24.9%. For the same molecule, the viability at 25 µM in experiment [2] is 26.3%. Also, the viability at 10 µM in experiment [3] was 26.2%. In addition, the viability at 100 µM in experiment [4] turned out to be 21.7%. In experiment [6], this molecule had an IC50 of 7.01 µM.

Turning to `N#Cc1c(-c2ccc(Br)cc2)cn(-c2ccc(S(N)(=O)=O)cc2)c1NC(=S)Nc1ccccc1`, the viability at 50 µM in experiment [1] was determined as 22.7%. In addition, the viability at 25 µM in experiment [2] worked out at 23.5%. The viability at 10 µM in experiment [3] was 30.8%. Besides, the viability at 100 µM in experiment [4] is 21.7%. In addition, the Ki in experiment [5] came to 0.0624 µM. In experiment [6], it took 7.29 µM to reach half-maximal inhibition (IC50).

Turning to `Nc1nc(=O)[nH]c2c1c(-c1ccc(Br)cc1)cn2-c1ccc(S(N)(=O)=O)cc1`, the viability at 50 µM in experiment [1] came to 20.3%. For the same molecule, the viability at 25 µM in experiment [2] was 27.6%. Also, the viability at 10 µM in experiment [3] worked out at 27%. In experiment [4], the viability at 100 µM was found to be 23.8%. The Ki in experiment [5] came to 0.0244 µM. The midpoint of inhibition in experiment [6], the IC50, lay at 6.74 µM.

Turning to `NS(=O)(=O)c1ccc(-n2cc(-c3ccc(Br)cc3)c3c(=S)[nH]c(=S)[nH]c32)cc1`, the viability at 50 µM in experiment [1] came to 21.9%. The viability at 25 µM in experiment [2] is 29.4%. For the same molecule, the viability at 10 µM in experiment [3] came to 33.7%. Further, the viability at 100 µM in experiment [4] was 22.5%. The Ki in experiment [5] amounted to 0.0071 µM. This molecule also had an IC50 in experiment [6] of 7.56 µM.

Turning to `N#Cc1c(-c2ccc(Br)cc2)cn(-c2ccc(S(N)(=O)=O)cc2)c1NC(=S)Nc1ccc(Cl)cc1`, the viability at 50 µM in experiment [1] turned out to be 26%. Besides, the viability at 25 µM in experiment [2] was 25.7%. The viability at 10 µM in experiment [3] was determined as 28.8%. Moreover, the viability at 100 µM in experiment [4] turned out to be 29%. Moreover, the Ki in experiment [5] amounted to 0.0903 µM. In experiment [6], this molecule registered an IC50 of 8.12 µM.

The molecule `N#Cc1c(-c2ccc(Br)cc2)cn(-c2ccc(S(N)(=O)=O)cc2)c1N` yielded an IC50 in experiment [6] of 7.56 µM.

Turning to `CC(=O)CC(=O)Nc1c(C#N)c(-c2ccc(Br)cc2)cn1-c1ccc(S(N)(=O)=O)cc1`, in experiment [1], the viability at 50 µM worked out at 28%. Also, the viability at 25 µM in experiment [2] came to 28.2%. For the same molecule, in experiment [3], the viability at 10 µM was 29%. Moreover, the viability at 100 µM in experiment [4] was determined as 29.1%. For the same molecule, in experiment [5], the Ki amounted to 0.0055 µM. The same molecule showed an IC50 in experiment [6] of 8.11 µM.

For `Cc1ccc(S(=O)(=O)Nc2c(C#N)c(-c3ccc(Br)cc3)cn2-c2ccc(S(N)(=O)=O)cc2)cc1`, in experiment [1], the viability at 50 µM came out at 22.2%. Besides, the viability at 25 µM in experiment [2] is 27.1%. Further, the viability at 10 µM in experiment [3] stood at 32.4%. Also, in experiment [4], the viability at 100 µM worked out at 21.4%. The Ki in experiment [5] was 0.171 µM. In addition, it took 7.56 µM to reach half-maximal inhibition in experiment [6] (IC50).

As to `N#Cc1c(-c2ccc(Br)cc2)cn(-c2ccc(S(N)(=O)=O)cc2)c1NC(=O)c1ccc(Br)cc1`, the viability at 50 µM in experiment [1] is 24.9%. Moreover, in experiment [2], the viability at 25 µM is 32.7%. Moreover, the viability at 10 µM in experiment [3] turned out to be 35.8%. In experiment [4], the viability at 100 µM was 25.4%. For the same molecule, in experiment [6], the IC50 was 7.56 µM.

As to `N#Cc1c(-c2ccc(Br)cc2)cn(-c2ccc(S(N)(=O)=O)cc2)c1NC(=S)Nc1ccc([N+](=O)[O-])cc1`, the viability at 50 µM in experiment [1] is 25.5%. Further, the viability at 25 µM in experiment [2] was 27.6%. The viability at 10 µM in experiment [3] turned out to be 28%. In experiment [4], the viability at 100 µM is 26%. Further, the Ki in experiment [5] came to 0.0866 µM. Also, in experiment [6], inhibition was half-maximal at 8.11 µM (IC50).

As for `N#Cc1c(-c2ccc(Br)cc2)cn(-c2ccc(S(N)(=O)=O)cc2)c1NC(=S)Nc1ccc(I)cc1`, in experiment [1], the viability at 50 µM is 28.1%. In addition, the viability at 25 µM in experiment [2] came to 29%. Further, the viability at 10 µM in experiment [3] was determined as 31.2%. The viability at 100 µM in experiment [4] was 28.8%. The Ki in experiment [5] was 0.46 µM. In experiment [6], this molecule displayed an IC50 of 8.15 µM.

Regarding `NS(=O)(=O)c1ccc(-n2cc(-c3ccc(Br)cc3)c3c(=O)n(C(=O)c4ccccc4)c(-c4ccccc4)nc32)cc1`, in experiment [1], the viability at 50 µM came to 28.4%. For the same molecule, the Ki in experiment [7] was more than 10 µM; in experiment [5] it was 0.0065 µM. Also, the viability at 25 µM in experiment [2] was 31.8%. The viability at 10 µM in experiment [3] was found to be 36.6%. Also, the viability at 100 µM in experiment [4] was 26.8%. In experiment [6], half-maximal inhibition (IC50) was put at 8.11 µM.

On to `C/C(S)=N/c1c(C#N)c(-c2ccc(Br)cc2)cn1-c1ccc(S(N)(=O)=O)cc1`, for which the viability at 50 µM in experiment [1] is 30%. For the same molecule, the viability at 25 µM in experiment [2] came out at 31.2%. The viability at 10 µM in experiment [3] was determined as 33%. Besides, in experiment [4], the viability at 100 µM was determined as 29.9%. In experiment [5], the Ki was 0.006 µM. Inhibition in experiment [6] was half-maximal at 8.11 µM (IC50).

Turning to `N#Cc1c(-c2ccc(Br)cc2)cn(-c2ccc(S(N)(=O)=O)cc2)c1NC(=S)Nc1ccc(Br)cc1`, the viability at 50 µM in experiment [1] is 27.7%. In addition, in experiment [2], the viability at 25 µM was determined as 28%. Moreover, in experiment [3], the viability at 10 µM was determined as 29.8%. For the same molecule, the viability at 100 µM in experiment [4] was 29%. The same molecule registered an IC50 in experiment [6] of 8.15 µM.

As to `Nc1nc(=S)[nH]c2c1c(-c1ccc(Br)cc1)cn2-c1ccc(S(N)(=O)=O)cc1`, the viability at 50 µM in experiment [1] was found to be 19.9%. Also, in experiment [2], the viability at 25 µM stood at 25.5%. Further, the viability at 10 µM in experiment [3] was 23.1%. Further, in experiment [4], the viability at 100 µM was 25%. The Ki in experiment [5] came to 0.0429 µM. Further, in experiment [6], inhibition was half-maximal at 6.46 µM (IC50).

`N#Cc1c(-c2ccc(Br)cc2)cn(-c2ccc(S(N)(=O)=O)cc2)c1NC(=S)Nc1ccc(S(N)(=O)=O)cc1`: in experiment [1], the viability at 50 µM was found to be 25.5%. The viability at 25 µM in experiment [2] amounted to 29.1%. The viability at 10 µM in experiment [3] stood at 31.1%. In addition, in experiment [4], the viability at 100 µM was 27.6%. Besides, in experiment [5], the Ki is 0.0512 µM. This molecule had an IC50 in experiment [6] of 8.13 µM.

For orientation: Ki means a measure of affinity in units of concentration, obtained from inhibition or displacement. The term IC50 denotes the midpoint of a concentration-inhibition curve. A lower IC50 goes with greater potency.
